Bioassay records from PubChem BioAssay.
Shown are actives, neighbours in structure and some others; about 2.2% of the full set was active somewhere.
Rtt109 Vps75: inhibitors of C. albicans Rtt109/Vps75 HAT, primary screen, biochemical, ThioGlo CoA-SH fluorescence, plate reader | inhibition, % at 34.9 µM | 330,000 tested, 0.16% active | purified Rtt109/Vps75, 4 h | Histone acetyltransferase RTT109 (Candida albicans (strain SC5314 / ATCC MYA-2876)), …;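 active = inhibition of at least 50% in every replicate; inconclusive = best replicate reaches 50% inhibition but some replicates fall short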
CDK5 inh: inhibitors of human CDK5/p35 kinase, primary screen, biochemical, single concentration | Cyclin-dependent kinase 5 (Homo sapiens) + Cyclin-dependent kinase 5 activator 1 (Homo … | Recombinant CDK5/p35, ADP-Glo luminescence, 60 min | inhibition, % at 10 µM | 330,000 tested, 0.01% active;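 active = highest replicate inhibition of at least 50% and at least 75% of replicates reaching 50%; inconclusive = only one of the two criteria met; inactive = both criteria failed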;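 note: plate controls were DMSO neutral control for no effect and GW8510 at 10 µM for full effect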
Target sequence (Q00535 whole entry, looked up): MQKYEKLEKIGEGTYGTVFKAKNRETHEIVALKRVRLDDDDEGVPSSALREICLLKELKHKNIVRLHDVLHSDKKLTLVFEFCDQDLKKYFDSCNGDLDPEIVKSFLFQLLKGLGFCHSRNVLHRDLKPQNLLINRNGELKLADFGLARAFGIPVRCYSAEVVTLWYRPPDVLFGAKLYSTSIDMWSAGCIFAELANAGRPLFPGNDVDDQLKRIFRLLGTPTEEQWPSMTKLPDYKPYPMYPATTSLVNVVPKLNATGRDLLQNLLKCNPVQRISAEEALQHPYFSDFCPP
Target sequence (Q15078 whole entry, looked up): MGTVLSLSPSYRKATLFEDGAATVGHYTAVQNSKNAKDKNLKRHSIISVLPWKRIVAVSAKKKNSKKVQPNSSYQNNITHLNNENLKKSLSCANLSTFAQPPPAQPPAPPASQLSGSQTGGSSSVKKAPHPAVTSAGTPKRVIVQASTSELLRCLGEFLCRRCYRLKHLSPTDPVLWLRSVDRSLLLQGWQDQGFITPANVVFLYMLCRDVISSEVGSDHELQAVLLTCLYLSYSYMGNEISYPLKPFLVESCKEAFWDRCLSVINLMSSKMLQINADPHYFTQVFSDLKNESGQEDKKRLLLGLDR
dFosB act-1: activators of delta FosB homodimer, primary screen, biochemical, fluorescence polarization, TAMRA-CDK5 oligo, single point. purified delta FosB; percent of positive-control signal above neutral wells. 340,000 tested, 0.99% active. Protein FosB (Mus musculus), P13346. activation, % at 25 µM;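 active = mean activation above about 17%, with every replicate also reaching it, limit read from the data, passing the limit was not always enough; inconclusive = only one of the two conditions met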
Dyrk1A ADPGlo: rat Dyrk1A kinase inhibitors, primary screen, biochemical, single point, plate reader; Dual specificity tyrosine-phosphorylation-regulated kinase 1A (Rattus norvegicus), Q63470; ADP-Glo luminescence, NFATc1 peptide; inhibition, % at 12.5 µM; 310,000 tested, 0.43% active; in the data active = inhibition above about 50%;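 note: plate controls were vehicle with enzyme for no effect and no enzyme for full effect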
CAL PDZ FP-1: untagged CAL PDZ binding inhibitors, primary screen, biochemical, fluorescence polarization, HTS; inhibition, % at 24.9 µM; Golgi-associated PDZ and coiled-coil motif-containing protein (Homo sapiens), Q9HD26; purified CAL PDZ, TMR-peptide fluorescence polarization, 1 h; 300,000 tested, 0.92% active;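 active = mean inhibition of at least 30% with at least half of replicates also reaching 30%; inconclusive = no clear call, values can overlap the other calls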;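 note: 0% = DMSO neutral control and 100% = excess unlabeled competitor peptide PRC23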
CAL PDZ FP-2: CAL PDZ peptide-binding inhibitors, primary screen, biochemical, fluorescence polarization, Cer-tagged CAL PDZ, HTS; Golgi-associated PDZ and coiled-coil motif-containing protein (Homo sapiens), Q9HD26; purified CAL PDZ, TMR-peptide fluorescence polarization, 1 h; inhibition, % at 20 µM; 330,000 tested, 0.02% active;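 active = highest replicate inhibition of at least 40%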;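 note: plate controls were DMSO neutral control wells for no effect and unlabeled competitor peptide control wells for full effect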
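material = purified tagged CAL PDZ domain construct (CerCALP) | buffer or medium = sodium phosphate/NaCl buffer pH 7.4 with TCEP, IgG, Thesit | reagent = TMR-labelled reporter peptide T*-PRC34 bound in PDZ groove | incubation = 1 h room-temperature incubation prior to read | measured by = fluorescence polarization (mP) | evaluation = percent inhibition from loss of millipolarization | control set = unlabelled peptide and DMSO controls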
dFosB act-2: activators of mouse delta FosB DNA binding, confirmation, biochemical, fluorescence polarization, TAMRA-CDK5 oligo, cherry-picked samples. shares compounds with dFosB act-1. purified delta FosB; normalised: neutral wells 0, positive control 100. activation, % at 24.9 µM. 2,400 tested, under 10 active. AID 588690, 2011;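 active = highest replicate activation at or above 34% and every replicate reaching that threshold; inconclusive = meets only one of the two criteria; inactive = meets neither criterion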;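 note: higher polarization means more probe DNA bound by delta FosB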
Numbers without * were called inactive.

Results for Cc1ccc(NC(=O)Cn2nnc(C(=O)NCCc3ccccc3)c2N)c(C)c1 ?
Rtt109 Vps75: 11; CDK5 inh: 1; dFosB act-1: 29*; Dyrk1A ADPGlo: 4; CAL PDZ FP-1: -3; CAL PDZ FP-2: -1; dFosB act-2: -10

How did CCc1ccc(Nc2n[n+](-c3ccccc3)c(-c3ccc(SC)cc3)s2)cc1 do in these assays?
Rtt109 Vps75: 4; CDK5 inh: -1; dFosB act-1: 31*; Dyrk1A ADPGlo: -3; CAL PDZ FP-1: 1; CAL PDZ FP-2: 0; dFosB act-2: 0

What do the screens show for `Cc1ccc(-c2c(C(=O)N/N=C/c3cccc(Cl)c3)nnn2-c2nonc2N)cc1`?
Rtt109 Vps75: -4; CDK5 inh: -3; dFosB act-1: 47*; Dyrk1A ADPGlo: 1; CAL PDZ FP-1: -4; CAL PDZ FP-2: -2; dFosB act-2: 6

How did Cc1ccc(/C=N/NC(=O)c2cc3c(ccc4ccccc43)o2)o1 do in these assays?
Rtt109 Vps75: 9; CDK5 inh: -1; dFosB act-1: 25*; Dyrk1A ADPGlo: 2; CAL PDZ FP-1: -2; CAL PDZ FP-2: -3; dFosB act-2: -1

How did C=CCN(c1ccccc1)S(=O)(=O)c1cccc(C(=O)N2CC(C)CC(C)C2)c1 (stereo not given) do in these assays?
Rtt109 Vps75: 0; CDK5 inh: 0; dFosB act-1: -24; Dyrk1A ADPGlo: -10; CAL PDZ FP-1: 0; CAL PDZ FP-2: -4

What do the screens show for `O=C(CO/N=C/c1c(Cl)cccc1Cl)NNC(=O)c1cccc(Cl)c1`?
Rtt109 Vps75: 1; CDK5 inh: 1; dFosB act-1: 43*; Dyrk1A ADPGlo: 1; CAL PDZ FP-1: -7; CAL PDZ FP-2: 1; dFosB act-2: 0

How did CCOC(=O)c1cccc(NC(=O)COc2ccc([N+](=O)[O-])cc2)c1 do in these assays?
Rtt109 Vps75: 13; CDK5 inh: 0; dFosB act-1: -4; Dyrk1A ADPGlo: 12; CAL PDZ FP-1: -2; CAL PDZ FP-2: -3

How did COc1cccc(-n2cnc3sc(C)c(C)c3c2=O)c1 do in these assays?
Rtt109 Vps75: 2; CDK5 inh: 3; dFosB act-1: -4; Dyrk1A ADPGlo: 3; CAL PDZ FP-1: -1; CAL PDZ FP-2: -1

How did Cc1ccc(CCNC(=O)C2CCCN(S(=O)(=O)c3cccc4nsnc34)C2)cc1 (stereo not given) do in these assays?
Rtt109 Vps75: -5; CDK5 inh: -1; dFosB act-1: 47*; Dyrk1A ADPGlo: -3; CAL PDZ FP-1: -2; CAL PDZ FP-2: -1; dFosB act-2: 3

Results for CN(C)S(=O)(=O)c1ccc(N2CCCC2)c(C(=O)NNC(=O)c2ccc(Br)cc2)c1 ?
Rtt109 Vps75: -3; CDK5 inh: 1; dFosB act-1: -6; Dyrk1A ADPGlo: -9; CAL PDZ FP-1: -4; CAL PDZ FP-2: -4

What do the screens show for `CC(C)c1ccc(NC(=O)C2CC(=O)Nc3nc4ccccc4n32)cc1` (stereo not given)?
Rtt109 Vps75: -1; CDK5 inh: -1; dFosB act-1: 81*; Dyrk1A ADPGlo: -9; CAL PDZ FP-1: -7; CAL PDZ FP-2: 1; dFosB act-2: 5

Results for Cc1cccc(N2CCN(C(=O)CN3C(=O)NC(C)(C4CC4)C3=O)CC2)c1C (stereo not given) ?
Rtt109 Vps75: 2; CDK5 inh: 2; dFosB act-1: -2; CAL PDZ FP-2: 0

How did O=C(O)CC(=O)NC12CC3CC(CC(C3)C1)C2 do in these assays?
Rtt109 Vps75: -5; CDK5 inh: -2; dFosB act-1: 4; Dyrk1A ADPGlo: 2; CAL PDZ FP-1: 1; CAL PDZ FP-2: 0

How did Cc1ccc[n+](CC(=O)Nc2ccc([N+](=O)[O-])cc2)c1 do in these assays?
Rtt109 Vps75: 4; CDK5 inh: 0; dFosB act-1: 7; CAL PDZ FP-1: -5; CAL PDZ FP-2: 0

Results for COc1ccc(/C=C/C(=O)OCC(=O)Nc2ccc3c(c2)OCO3)cc1 ?
Rtt109 Vps75: -5; CDK5 inh: -1; dFosB act-1: 28*; CAL PDZ FP-1: 8; CAL PDZ FP-2: 0; dFosB act-2: -9

How did COc1ccc(CC2C(=O)OC(C)(C)OC2=O)cc1 do in these assays?
Rtt109 Vps75: 18; CDK5 inh: 2; dFosB act-1: -5; Dyrk1A ADPGlo: 2; CAL PDZ FP-1: 0; CAL PDZ FP-2: -1

Results for O=C(NCc1ccc2c(c1)OCO2)C1CCN(C(=O)Nc2ccc(Cl)cc2)CC1 ?
Rtt109 Vps75: -2; CDK5 inh: -1; dFosB act-1: 20*; Dyrk1A ADPGlo: -2; CAL PDZ FP-1: -2; CAL PDZ FP-2: 0; dFosB act-2: 4

Results for CCOC(=O)c1c(/N=C/C2C(=O)CCCC2=O)sc2c1CCCC2 ?
Rtt109 Vps75: 1; CDK5 inh: -1; dFosB act-1: -12; Dyrk1A ADPGlo: -2; CAL PDZ FP-1: 3; CAL PDZ FP-2: -1

How did COC(=O)C1=C(C)NC(=O)NC1c1ccc(OC(=O)c2ccco2)cc1 (stereo not given) do in these assays?
Rtt109 Vps75: 17; CDK5 inh: -1; dFosB act-1: 8; Dyrk1A ADPGlo: -2; CAL PDZ FP-1: 3; CAL PDZ FP-2: -1

How did CC1(C)Cc2c(sc(NC(=O)COc3ccc(Cl)cc3)c2C(N)=O)C(C)(C)N1 do in these assays?
Rtt109 Vps75: -5; CDK5 inh: 0; dFosB act-1: 80*; Dyrk1A ADPGlo: -3; CAL PDZ FP-1: -5; CAL PDZ FP-2: 16; dFosB act-2: 2

How did COC(=O)c1ccc(C)c(NC(=O)COC(=O)C2CC3CCCC(C2)C3=O)c1 (stereo not given) do in these assays?
Rtt109 Vps75: -1; CDK5 inh: 1; dFosB act-1: -4; Dyrk1A ADPGlo: -4; CAL PDZ FP-1: 0; CAL PDZ FP-2: -3

How did CCc1ccccc1NC(=O)c1cc([N+](=O)[O-])ccc1N1CCOCC1 do in these assays?
Rtt109 Vps75: 3; CDK5 inh: 1; dFosB act-1: -1; Dyrk1A ADPGlo: -10; CAL PDZ FP-1: 3; CAL PDZ FP-2: -1
